Screens: PubChem BioAssay, several laboratories
Only some compounds are listed: those with a hit (about 1.2% of all), similar ones and a draw of the others.
FXIIa inh 1536: human FXIIa protease inhibitors, primary screen, biochemical, 1536-well | hit rate 0.3% among 220,000 | inhibition, % at 5 µM | purified FXIIa, Boc-QGR-AMC fluorogenic substrate, 2 h | Coagulation factor XII (Homo sapiens), P00748; in the data active means inhibition above about 40%;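 further: 0% = enzyme with no compound and 100% = blank without enzyme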
hK5 inh: human KLK5 protease inhibitors, primary screen, biochemical, 1536-well | Kallikrein-5 (Homo sapiens), Q9Y337 | AID 873, 2007 | hit rate 0.59% among 210,000 | inhibition, % at 5 µM | recombinant hK5, fluorogenic AMC substrate cleavage;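 active means inhibition of 40% or more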;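 further: 0% = enzyme controls without compound and 100% = no-enzyme blanks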
Target sequence (Q9Y337 67-293 limits assumed): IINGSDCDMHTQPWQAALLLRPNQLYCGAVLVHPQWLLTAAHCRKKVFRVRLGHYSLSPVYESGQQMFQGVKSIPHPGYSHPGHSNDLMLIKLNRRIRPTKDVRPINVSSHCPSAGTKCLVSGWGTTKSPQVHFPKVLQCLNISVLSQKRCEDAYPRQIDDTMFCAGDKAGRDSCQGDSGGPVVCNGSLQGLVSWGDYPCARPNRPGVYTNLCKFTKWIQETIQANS
Furin inh: human furin inhibitors, primary screen, biochemical, fluorescence intensity. purified furin, fluorogenic substrate cleavage. inhibition, % at 20 µM or 30 µM. hit rate 0.061% among 220,000; in the data active means inhibition above about 25%
Thrombin inh: human alpha-thrombin inhibitors, primary screen, counter-screen for coagulation protease inhibitor project, biochemical, 1536-well, fluorogenic AMC substrate | Prothrombin (Homo sapiens), P00734 | Boc-VPR-AMC fluorogenic substrate cleavage | inhibition, % at 5 µM | AID 1046, 2008 | hit rate 0.26% among 220,000;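 active means inhibition at or above 40%; inactive means inhibition below 40%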;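 further: 0% = enzyme with no compound and 100% = wells without enzyme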
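System: human alpha-thrombin protein; Compound dosing: one concentration per compound, 5 µM, with 0.2% DMSO; Timing: reaction at room temperature; Technique: AMC fluorescence, 355/460 nm; Controls: enzyme without compound as high, wells lacking enzyme as low.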
FXIa inh: human FXIa protease inhibitors, primary screen, biochemical, 1536-well; Coagulation factor XI (Homo sapiens), P03951; purified FXIa, Boc-Glu-Ala-Arg-AMC fluorogenic substrate; inhibition, % at 5 µM; hit rate 0.14% among 220,000; AID 798, 2007;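 active means inhibition of at least 40%; inactive means inhibition below 40%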;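 further: fluorescence of freed AMC excited at 355 nm; 0% = enzyme without compound and 100% = no enzyme blank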
PERK inhibitor: block of dimerizer-induced PERK translation repression, primary screen, PERK inhibitor project, CHO PERK-DD cells, SEAP luminescence, HTS; hit rate 0.17% among 220,000; CHO PERK-DD fusion, SEAP luminescence translation reporter; inhibition, % at 5.6 µM; AID 1416, 2008;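 active means inhibition above the mean inhibition of all tested compounds plus 3 SD, set separately per screening campaign, cut at about 2.9% in these data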;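 further: PERK kinase domain activated by AP20187 dimerizer at 100 nM; 0% = DMSO with dimerizer and 100% = rapamycin at 8.4 µM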
* hit, by the source's call; . = not tested or not shown.

SMILES	FXIIa inh 1536	hK5 inh	Furin inh	Thrombin inh	FXIa inh	PERK inhibitor
O=C(CN(Cc1cccs1)C(=O)CNS(=O)(=O)c1ccccc1)NCc1ccco1	-2	89*	-22	5	-12	0
Cc1ccc(C(=O)N/N=C\c2c(C)nn(-c3ccccc3)c2Cl)cn1	10	41*	-11	12	10	0
Cn1c(CCN2CCCCC2)nc2cc(NS(=O)(=O)c3ccc(Cl)cc3)ccc21	9	-2	.	11	-2	.
Cc1c(C(N)=O)sc2ncn(CC(=O)NCCc3ccccc3)c(=O)c12	10	.	-28	0	0	0
COC(c1ccccc1)c1nnc(CCC(=O)N(C)Cc2cccc(-n3cccn3)c2)o1 (stereo not given)	.	.	-6	40*	18	0
CCOC(=O)C1(CCOC)CCN(C2C3CC4CC(C3)CC2C4)CC1 (stereo not given)	13	.	-27	-4	-2	1
CC1=NN(C(C#N)c2ccc(F)cc2)C(C)(C)C1 (stereo not given)	5	.	-22	-10	-1	1
Cc1c(NC(=O)CC(=O)Nc2c(C)n(C)n(-c3ccccc3)c2=O)c(=O)n(-c2ccccc2)n1C	-2	5	7	-5	-9	1
O=C(c1ccc(S(=O)(=O)N2CCCCC2)cc1)c1nnc(-c2ccc(Cl)cc2)o1	2	46*	-14	15	34	0
CC(C)(C)c1ccc(OCc2nc(-c3ccccn3)no2)c(Br)c1	32	44*	-12	19	15	0
COc1ccc(-c2ccc(-c3noc(-c4cccc(OC)c4)n3)c(OC)n2)cc1	-10	60*	-50	-1	-6	2
COc1ccc(NC(=O)CSc2nncn2C)cc1OC	14	-7	27*	7	5	2
COC(=O)c1scc(C)c1N1C(=O)c2ccccc2C1=O	10	-2	-15	-2	2	2.9*
Nc1nc(CSC(=S)N2CCOCC2)nc(Nc2ccccc2)n1	2	-23	-11	-9	-7	0
COc1ccc(-c2noc(-c3ccoc3C)n2)cc1	6	3	-10	1	-7	0
Cc1ccc(SCc2cc(=O)n3ccsc3n2)c(C)c1	4	-9	-14	0	7	1
CCN1C(=O)CC(N2CCOCC2)C1=O (stereo not given)	-15	-12	-21	-11	6	3.0*
Cc1ccc(N2CC(C)Cn3c2nc2c3c(=O)n(CC(=O)OCc3ccccc3)c(=O)n2C)cc1C (stereo not given)	25	44*	-7	15	6	0
N#Cc1c2c(c(Nc3ccc(O)cc3)n3c1nc1ccccc13)CCC2	12	44*	-13	35	0	0
Cc1noc(NS(=O)(=O)c2ccc(N3Cc4ccccc4C3=O)cc2)c1C	24	22	-18	21	14	3.1*
COc1cc(Cl)c(C)cc1NC(=O)CSC	43*	3	-16	-2	12	0
Cc1ccccc1-n1nc(C(=O)O)cc1-c1ccccc1	14	2	-23	3	3	3.1*
CC(=O)n1nc(-c2cccnc2)nc1NCc1cccs1	8	2	-9	.	1	0
Cc1cccc2cc(CN(Cc3nnnn3C3CCCCC3)C3CCCC3)c3nnnn3c12	18	-19	-20	5	9	1
Cn1c(CNc2ccc(Cl)cc2)nnc1SCc1ccccc1	14	3	-6	1	3	0
SMILES	FXIIa inh 1536	hK5 inh	Furin inh	Thrombin inh	FXIa inh	PERK inhibitor
Cc1cccc(/C=C2/S/C(=N/N=C3\CC4CCC3(C)C4(C)C)NC2=O)c1 (stereo not given)	23	1	31*	4	7	1
CCN(CC)CCCN1C(=O)CSC1c1ccc2c(c1)OCO2 (stereo not given)	19	52*	-16	20	3	0
Cn1cnc(S(=O)(=O)N2CCc3ccccc32)c1	13	-14	-26	2	-5	3.1*
COC(=O)c1ccccc1NC(=O)N1CCN(S(=O)(=O)c2ccc(Cl)cc2)CC1	7	102*	-18	20	-8	1
CCOC(=O)/C(=C/C1=CC(=C/N(C)C)/C(=O)O1)C(C)=O	8	22	8	-5	-21	0
CN(C)c1ccc(-c2nnn(CC(=O)Nc3ccccc3N3CCOCC3)n2)cc1	8	66*	-31	8	5	-1
Cc1ccccc1NC(=O)NCCCN1CCCC1	4	-2	-19	-3	2	3.5*
CC(C)(C)OC(=O)N[C@@H](Cc1ccccc1)c1nnc(S(=O)(=O)Cc2ccccc2)o1	26	-6	-23	14	20	1
CC(C)OCCCNC(=O)Cc1ccc(Br)cc1	3	-10	-6	-3	-6	2
Cc1ccc(S(N)(=O)=O)cc1NC(=O)/C=C/c1ccc2c(c1)OCO2	9	-3	-14	-4	-6	0
Cc1cc(/C=C2\SC(=S)N(C)C2=O)c(C)n1-c1cccc(O)c1	7	24	4	5	65*	-1
O=C(CCc1ccc(O)cc1)N/N=C/c1coc2ccccc2c1=O	8	0	-15	58*	2	0
Cc1[nH]c2ccccc2c1C(=O)C(=O)NCc1ccco1	-3	-18	-18	3	-6	0
O=C(NCCN1CCOCC1)c1ccc(=O)n(Cc2ccc(Cl)cc2)c1	4	-8	-28	-1	-2	-1
S=C(Nc1ccc(Br)cc1Cl)NN1CCOCC1	-1	-16	-26	0	-2	0
CCn1c(SCC(=O)N2CCOCC2)nc(O)cc1=O	18	-5	-24	2	7	2
Cc1ccc(S(=O)(=O)N(Cc2ccccc2)c2ccccc2C(=O)Nc2ccccc2C(=O)NCc2ccco2)cc1	6	-9	-21	-2	2	-1
O=C1NC(c2cccnc2)C(C(=O)c2cccs2)C(O)(C(F)(F)F)N1 (stereo not given)	11	-11	-14	1	-5	1
CN(C)S(=O)(=O)N1CCc2ccccc2C1	-3	2	-4	-21	1	0
CCOC(=O)N/N=C(\CCC(=O)O)c1cccs1	9	5	-26	1	4	3.0*
CCCS(=O)(=O)N1CCN(C(=O)c2ccccc2F)CC1	2	-19	-13	4	4	1
COc1ccccc1N1CCN(C(=O)CNC(=O)c2cn(-c3ccccc3OC)c(=O)c3ccccc23)CC1	9	2	-33	101*	-1	0
Cc1cccc(N2CC(c3nc4ccccc4[nH]3)CC2=O)c1 (stereo not given)	11	4	-28	1	0	0
